Assay results: ChEMBL document CHEMBL4138128, “Structural design, synthesis and pharmacological evaluation of thiazoles against Trypanosoma cruzi” (Eur J Med Chem, 2017)
The source made the active and inactive calls. The rule behind the calls is not given here.

Key:
[1] = Cytotoxicity against mouse J774 cells assessed as reduction in cell viability after 72 hrs by alamar blue assay; format: cell-based
Summary of the method: (§1)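 H9c2 or J774 cells (1 x 10^4/well) in DMEM/10% FBS preincubated 24 h, then exposed 72 h to six concentrations (0.41 to 100 µM) in triplicate, DMSO under 1%. Viability by AlamarBlue, read after 6 h at 570/600 nm; CC50 from three independent experiments; gentian violet positive control.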

Trypanosoma cruzi [2] = experiment: Antitrypanosomal activity against bloodstream trypomastigote stage of Trypanosoma cruzi Y infected in monkey LLC-MK2 cells assessed as reduction in parasite motility measured after 24 hrs by neubauer chamber method; format: functional, organism-based; details: LLC-MK2, 24 h
Summary of the method: (§2)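 Y strain trypomastigotes from LLC-MK2 supernatants, 4x10^5/well, incubated 24 h at 37°C, 5% CO2 with five concentrations; viable parasites counted by motility in Neubauer chamber. Inhibition versus untreated cultures; IC50 by non-linear regression; benznidazole reference.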

[3] = Cytotoxicity against rat H9c2 cells assessed as reduction in cell viability after 72 hrs by alamar blue assay; format: cell-based; summary of the method: as §1
[4] = Solubility of the compound in pH 5.5 sodium acetate buffer at 10 uM; details: pH 5.5, 10 µM
[5] = molecular target: Cruzipain (Trypanosoma cruzi) (UniProt P25779); experiment: Inhibition of recombinant Trypanosoma cruzi cruzain at 10 uM preincubated for 10 mins followed by Z-FR-AMC substrate addition measured for 5 mins at 12 secs time interval by […] relative to control
Summary of the method: (§3)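 Cruzain 0.5 nM in 0.1 M sodium acetate pH 5.5, 1 mM beta-mercaptoethanol, 0.01% Triton X-100, 25 °C; 10 min preincubation, then Z-FR-AMC 2.5 µM (Km 1 µM). Fluorescence (ex 340, em 440) read continuously 5 min; initial rates versus DMSO control. Screens at 10 µM, two independent runs in triplicate; IC50 from at least seven concentrations, four-parameter fit, at least two curves.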

[6] = Cytotoxicity against mouse J774 cells; format: cell-based; summary of the method: as §1
Trypanosoma cruzi [7] = experiment: Antitrypanosomal activity against Trypanosoma cruzi Y trypomastigotes infected in mouse J774 cells measured after […] by contrast phase microscopic method; format: functional, organism-based
Cruzipain = Cruzipain (Trypanosoma cruzi, UniProt P25779); experiment: Inhibition of recombinant Trypanosoma cruzi cruzain preincubated for 10 mins followed by Z-FR-AMC substrate addition measured for 5 mins at 12 secs time interval by flow cytometry relative to control; summary of the method: as §3
Trypanosoma cruzi [8] = experiment: Induction of apoptosis in bloodstream trypomastigote stage of Trypanosoma cruzi Y assessed as necrotic cells at 0.4 uM measured after 24 hrs by Annexin V-FITC/propidium iodide staining based flow cytometry (reference value: 0.5%); format: functional
Trypanosoma cruzi [9] = experiment: (§4) Antitrypanosomal activity against bloodstream trypomastigote stage of Trypanosoma cruzi Y infected in Balb/c mouse assessed as reduction in blood parasitaemia at 25 mg/kg, po qd administered for 5 consecutive days starting from day 5 post infection measured on day 12 post infection relative to control; format: functional; parameters: scale not given: the % may be the effect or the level left
Summary of the method: (§5)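 Female BALB/c mice (18-22 g, 6-8 weeks) infected i.p. with 10^4 Y strain bloodstream trypomastigotes in saline; six per group. From day 5, oral dosing once daily for 5 days; vehicle saline with 20% DMSO. Parasitaemia counted as motile parasites in 5 µL tail-vein blood; reduction = (vehicle mean − treated mean)/vehicle mean × 100. Mortality followed to 30 days post-treatment.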

Trypanosoma cruzi [10] = experiment: Induction of apoptosis in bloodstream trypomastigote stage of Trypanosoma cruzi Y assessed as early apoptotic cells at 0.4 uM measured after 24 hrs by Annexin V-FITC/propidium iodide staining based flow cytometry (reference value: 8.25%); format: functional
Trypanosoma cruzi [11] = experiment: Potency index, ratio of benznidazole IC50 to compound IC50 for antitrypanosomal activity against bloodstream trypomastigote stage of Trypanosoma cruzi Y infected in monkey LLC-MK2 cells; format: functional; summary of the method: as §2
Trypanosoma cruzi [12] = experiment: Antitrypanosomal activity against bloodstream trypomastigote stage of Trypanosoma cruzi Y assessed as induction of mitochondrial membrane potential loss at 0.4 to 0.8 uM measured after 24 hrs by Rho-123 staining based FACS analysis; format: functional, organism-based
Summary of the method: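 Trypomastigotes (1 x 10^7/mL) from LLC-MK2 culture supernatants, exposed 24 h at 37°C in DMEM with FBS; washed in PBS, stained 15 min with 5 µg/mL Rhodamine 123, washed, analysed immediately by flow cytometry; 10,000 events gated on trypomastigote region.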

Trypanosoma cruzi [13] = experiment: Induction of apoptosis in bloodstream trypomastigote stage of Trypanosoma cruzi Y assessed as viable cells at 0.4 uM measured after 24 hrs by Annexin V-FITC/propidium iodide staining based flow cytometry (reference value: 89.73%); format: functional
[14] = Safety index, ratio of compound CC50 to gentian violet CC50 for cytotoxicity against mouse J774 cells; format: cell-based; summary of the method: as §1
Trypanosoma cruzi [15] = experiment: Induction of apoptosis in bloodstream trypomastigote stage of Trypanosoma cruzi Y assessed as late apoptotic cells at 0.4 uM measured after 24 hrs by Annexin V-FITC/propidium iodide staining based flow cytometry (reference value: 1.51%); format: functional
Trypanosoma cruzi [16] = experiment: Synergistic antitrypanosomal activity against bloodstream trypomastigote stage of Trypanosoma cruzi Y infected in monkey LLC-MK2 cells measured after 24 hrs in presence of benznidazole; format: functional
Summary of the method: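 Doubling dilutions of each drug alone or in fixed-ratio combinations tested on trypomastigotes by the 24 h motility assay; combination index by Chou-Talalay method and isobologram.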

Trypanosoma cruzi [17] = experiment: Antitrypanosomal activity against bloodstream trypomastigote stage of Trypanosoma cruzi Y infected in Balb/c mouse macrophages assessed as reduction in number of infected cells measured after 3 days by hoeschst staining based confocal microscopic method; format: functional, organism-based
Summary of the method: (§6)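 BALB/c peritoneal macrophages (5x10^4/well) in DMEM/10% FBS, infected with trypomastigotes (10:1) for 2 h, washed, held 24 h, then treated 72 h (test at 8, 2, 0.5 µM; benznidazole 5 µM control). Formaldehyde-fixed, Hoechst-stained, imaged by confocal high-content microscopy for infected cells and amastigotes per 100 cells; six determinations; ANOVA with Bonferroni.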

Trypanosoma cruzi [18] = experiment: Antitrypanosomal activity against bloodstream trypomastigote stage of Trypanosoma cruzi Y infected in Balb/c mouse macrophages assessed as reduction in number of intracellular amastigotes measured after 3 days by hoeschst staining based confocal microscopic method; format: functional, organism-based; summary of the method: as §6
Trypanosoma cruzi [19] = experiment: Antitrypanosomal activity against bloodstream trypomastigote stage of Trypanosoma cruzi Y infected in Balb/c mouse assessed as protection against mouse mortality at 25 mg/kg, po qd administered for 5 consecutive days starting from day 5 post infection measured up to 30 days post treatment; format: functional, organism-based; summary of the method: as §5
Trypanosoma cruzi [20] = experiment: as §4, with “8” for “12”; format: functional; parameters: scale not given: the % may be the effect or the level left; summary of the method: as §5
[21] = Safety index, ratio of compound CC50 to gentian violet CC50 for cytotoxicity against rat H9c2 cells; format: cell-based; summary of the method: as §1
Mus musculus = experiment: Toxicity in Balb/c mouse infected with Trypanosoma cruzi Y trypomastigotes assessed as behavioral alteration at 25 mg/kg, po qd administered for 5 consecutive days starting from day 5 post infection; format: organism-based; details: in vivo; summary of the method: as §5

Chain of Cruzipain (Trypanosoma cruzi) (P25779 123-467 limits assumed): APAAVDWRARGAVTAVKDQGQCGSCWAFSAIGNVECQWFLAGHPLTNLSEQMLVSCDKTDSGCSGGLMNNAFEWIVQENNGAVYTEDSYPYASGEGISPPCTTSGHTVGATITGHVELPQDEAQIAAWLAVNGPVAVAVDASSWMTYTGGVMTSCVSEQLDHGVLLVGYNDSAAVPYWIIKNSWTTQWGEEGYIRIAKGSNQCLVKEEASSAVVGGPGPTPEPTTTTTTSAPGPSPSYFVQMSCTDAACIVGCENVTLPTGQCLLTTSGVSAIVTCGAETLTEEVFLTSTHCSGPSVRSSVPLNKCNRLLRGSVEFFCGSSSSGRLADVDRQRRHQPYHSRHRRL
Chain of Cruzipain (P25779 whole entry): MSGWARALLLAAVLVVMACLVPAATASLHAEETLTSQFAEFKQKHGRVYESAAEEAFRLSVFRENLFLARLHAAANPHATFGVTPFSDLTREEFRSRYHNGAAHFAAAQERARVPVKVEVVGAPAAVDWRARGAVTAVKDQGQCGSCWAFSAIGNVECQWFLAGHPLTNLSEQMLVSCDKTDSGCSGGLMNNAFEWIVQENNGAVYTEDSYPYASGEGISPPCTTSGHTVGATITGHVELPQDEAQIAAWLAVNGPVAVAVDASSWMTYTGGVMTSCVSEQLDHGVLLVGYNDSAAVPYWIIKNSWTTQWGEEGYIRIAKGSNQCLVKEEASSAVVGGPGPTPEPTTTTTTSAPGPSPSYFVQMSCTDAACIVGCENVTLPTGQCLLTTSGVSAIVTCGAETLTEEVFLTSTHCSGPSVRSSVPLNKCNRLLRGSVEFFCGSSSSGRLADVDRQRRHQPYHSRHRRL

SMILES | CC50 at 72 h [1] [µM] | IC50 (Trypanosoma cruzi [2]) [µM] | CC50 at 72 h [3] [µM] | solubility [4] | inhibition [5] [%] | other results
C/C(=N\Nc1nc(CCl)cs1)c1ccc(Cl)c(Cl)c1 | > 50 | > 50 | > 50 | Soluble | 50 | –
C/C(=N\Nc1nc(-c2ccc(Cl)cc2)cs1)c1ccc(Cl)c(Cl)c1 | > 50 | > 50 | > 50 | Soluble | 31 | –
C/C(=N\Nc1nc(-c2ccc3ccccc3c2)cs1)c1ccc(Cl)c(Cl)c1 | > 50 | > 50 | > 50 | Soluble | 44 | –
C/C(=N\N=C(\N)S)c1ccc(Cl)c(Cl)c1 | – | – | – | – | – | CC50 [6]: > 100 µM; IC50 (Trypanosoma cruzi [7]): 7.1 µM
C/C(=N\Nc1nc(C)c(C)s1)c1ccc(Cl)c(Cl)c1 | 41.8 | 10.5 | > 50 | Soluble | 84 | IC50 (Cruzipain): 9 µM
C/C(=N\Nc1nc(C)cs1)c1ccc(Cl)c(Cl)c1 | 33.7 | 17.1 | 26.1 | Soluble | 97 | IC50 (Cruzipain): 0.6 µM
C/C(=N\Nc1nc(-c2ccccc2)c(C)s1)c1ccc(Cl)c(Cl)c1 | > 50 | 17.8 | > 50 | Soluble | 76 | –
C/C(=N\Nc1nc(-c2ccccn2)cs1)c1ccc(Cl)c(Cl)c1 | 10.1 | 0.37 | 10.2 | Soluble | 17 | Activity (Trypanosoma cruzi [8]): 0.19%; Activity (Trypanosoma cruzi [9]): 64.1%; Activity (Trypanosoma cruzi [10]): 18.05%; Ratio IC50 (Trypanosoma cruzi [11]): 28; Activity (Trypanosoma cruzi [12]): Active; Activity (Trypanosoma cruzi [13]): 74.62%; selectivity ratio [14]: 22; Activity (Trypanosoma cruzi [15]): 7.13%; CI (Trypanosoma cruzi [16]): 0.37; Activity (Trypanosoma cruzi [17]): Dose-dependent effect; Activity (Trypanosoma cruzi [18]): Dose-dependent effect; Activity (Trypanosoma cruzi [19]): Active; Activity (Trypanosoma cruzi [20]): 54.6%; selectivity ratio [21]: 7; Activity (Mus musculus): Non-Toxic
C/C(=N\Nc1nc(-c2ccc(F)cc2)cs1)c1ccc(Cl)c(Cl)c1 | > 50 | > 50 | > 50 | Soluble | 32 | –
C/C(=N\Nc1nc(-c2ccncc2)cs1)c1ccc(Cl)c(Cl)c1 | 39.8 | 16.8 | 41.9 | Soluble | 32 | –
C/C(=N\Nc1nc(-c2ccc([N+](=O)[O-])cc2)cs1)c1ccc(Cl)c(Cl)c1 | > 50 | > 50 | > 50 | Soluble | – | –
COc1ccc(-c2csc(N/N=C(\C)c3ccc(Cl)c(Cl)c3)n2)cc1 | > 50 | 17.1 | > 50 | Soluble | 41 | –
